Reference: ChEMBL document CHEMBL1150609, “New furanoid diterpenes from Caesalpinia pulcherrima” (2002)

Experiments:
Assay type in all cases: functional
[1] = tested on: Trichophyton mentagrophytes; assay: Antimicrobial activity against Trichophyton mentagrophytes UPCC 4193 assessed as clearing zone at 30 ug after 72 hrs; settings: read-out: IZ
Procedure, shortened: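 T. mentagrophytes was grown as a 5-day culture and suspended in 0.1% peptone water at about 6 × 10^8 cells/mL. A 0.1 mL aliquot was seeded into a potato dextrose agar overlay with three 10 mm wells, each dosed in 95% EtOH (70 µg test sample; 30 µg standard). Plates were incubated at 30 ± 1 °C for 72 h, and the clear inhibition zone was read in mm.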

Escherichia coli [2] = assay: Antimicrobial activity against Escherichia coli UPCC 1195 assessed as antimicrobial index at 30 ug after 24 hrs
Staphylococcus aureus [3] = assay: Antimicrobial activity against Staphylococcus aureus UPCC 1143 assessed as clearing zone at 30 ug after 24 hrs; settings: read-out: IZ
Procedure, shortened: (§1)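 Agar-well diffusion. 24 h cultures were suspended in 0.1% peptone water at about 6 × 10^8 cells/mL, and 0.1 mL was seeded into a nutrient agar overlay. Three 10 mm wells were cut per plate, each loaded with sample in 95% EtOH (70 µg test sample; 30 µg standard). Plates were incubated at 30 ± 1 °C for 24 h, and the clear inhibition zone was measured in mm.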

Pseudomonas aeruginosa [4] = assay: Antimicrobial activity against Pseudomonas aeruginosa UPCC 1244 assessed as antimicrobial index at 30 ug after 24 hrs
Pseudomonas aeruginosa [5] = assay: Antimicrobial activity against Pseudomonas aeruginosa UPCC 1244 assessed as clearing zone at 30 ug after 24 hrs; settings: read-out: IZ; procedure, shortened: as §1
Aspergillus niger [6] = assay: Antimicrobial activity against Aspergillus niger UPCC 3701 assessed as antimicrobial index at 30 ug after 48 hrs
Candida albicans [7] = assay: Antimicrobial activity against Candida albicans UPCC 2168 assessed as clearing zone at 30 ug after 48 hrs; settings: read-out: IZ
Procedure, shortened: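 C. albicans was grown as a 24 h culture, suspended at about 6 × 10^8 cells/mL in 0.1% peptone water, and 0.1 mL was seeded into a glucose yeast peptone agar overlay. Three 10 mm wells per plate received sample in 95% EtOH (70 µg test sample; 30 µg standard). Plates were incubated at 30 ± 1 °C for 48 h, and the clear growth-inhibition zone was measured in mm.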

[8] = tested on: Trichophyton mentagrophytes; assay: Antimicrobial activity against Trichophyton mentagrophytes UPCC 4193 assessed as antimicrobial index at 30 ug after 72 hrs
Escherichia coli [9] = assay: Antimicrobial activity against Escherichia coli UPCC 1195 assessed as clearing zone at 30 ug after 24 hrs; settings: read-out: IZ; procedure, shortened: as §1
Bacillus subtilis [10] = assay: Antimicrobial activity against Bacillus subtilis UPCC 1149 assessed as antimicrobial index at 30 ug after 24 hrs
Bacillus subtilis [11] = assay: Antimicrobial activity against Bacillus subtilis UPCC 1149 assessed as clearing zone at 30 ug after 24 hrs; settings: read-out: IZ; procedure, shortened: as §1
Staphylococcus aureus [12] = assay: Antimicrobial activity against Staphylococcus aureus UPCC 1143 assessed as antimicrobial index at 30 ug after 24 hrs
Candida albicans [13] = assay: Antimicrobial activity against Candida albicans UPCC 2168 assessed as antimicrobial index at 30 ug after 48 hrs
Aspergillus niger [14] = assay: Antimicrobial activity against Aspergillus niger UPCC 3701 assessed as clearing zone at 30 ug after 48 hrs; settings: read-out: IZ

| SMILES | zone of inhibition at 30 µg/disc [1] [mm] | Activity (Escherichia coli [2]) | zone of inhibition at 30 µg/disc (Staphylococcus aureus [3]) [mm] | Activity (Pseudomonas aeruginosa [4]) | zone of inhibition at 30 µg/disc (Pseudomonas aeruginosa [5]) [mm] | Activity (Aspergillus niger [6]) | zone of inhibition at 30 µg/disc (Candida albicans [7]) [mm] | Activity [8] | zone of inhibition at 30 µg/disc (Escherichia coli [9]) [mm] | Activity (Bacillus subtilis [10]) | zone of inhibition at 30 µg/disc (Bacillus subtilis [11]) [mm] | Activity (Staphylococcus aureus [12]) | Activity (Candida albicans [13]) | zone of inhibition at 30 µg/disc (Aspergillus niger [14]) [mm] |
| --- | --- | --- | --- | --- | --- | --- | --- | --- | --- | --- | --- | --- | --- | --- |
| C=C1c2ccoc2C[C@H]2[C@H]1C[C@@H](OC(=O)c1ccccc1)[C@@]1(O)C(C)(C)CCC[C@]21C [ISOVOUACAPENOL A] | 12 | 0.2 | 16 | 0.2 | 12 | 0 | 14 | 0.2 | 12 | 0.5 | 15 | 0.6 | 0.4 |  |
| Cc1c2c(cc3occc13)[C@@]1(C)CCCC(C)(C)[C@]1(O)[C@H](OC(=O)c1ccccc1)C2 [ISOVOUACAPENOL D] | 12 | 0.2 | 12 | 0.2 | 12 | 0 | 12 | 0.2 | 12 | 0.2 | 12 | 0.2 | 0.2 |  |
| CC1(C)CCC[C@]2(C)[C@H]3Cc4occc4[C@@](C)(O)[C@@H]3C[C@@H](OC(=O)c3ccccc3)[C@@]12O [ISOVOUACAPENOL B] | 13 | 0.2 | 14 | 0.4 | 14 | 0.2 | 14 | 0.3 | 12 | 0.4 | 14 | 0.4 | 0.4 | 12 |
| C[C@@H]1C[C@@H]([C@H](O)CC2CC(=O)NC(=O)C2)C(=O)[C@@H](C)C1 [CYCLOHEXIMIDE] |  |  |  |  |  | 0.3 |  |  |  |  |  |  |  | 13 |
| Clc1ccccc1C(c1ccccc1)(c1ccccc1)n1ccnc1 [CLOTRIMAZOLE] | 21 |  |  |  |  |  | 20 | 1.1 |  |  |  |  | 1 |  |
| O=C(N[C@H](CO)[C@H](O)c1ccc([N+](=O)[O-])cc1)C(Cl)Cl [CHLORAMPHENICOL] |  | 1.4 | 28 | 0.2 | 12 |  |  |  | 24 | 2.5 | 35 | 1.8 |  |  |
| C[C@H]1c2ccoc2C[C@H]2[C@H]1[C@@H](O)[C@@H](OC(=O)c1ccccc1)[C@@]1(O)C(C)(C)CCC[C@]21C [ISOVOUACAPENOL C] | 13 | 0.2 | 16 | 0.2 | 12 | 0 | 13 | 0.3 | 12 | 0.5 | 15 | 0.6 | 0.3 |  |
| COc1cccc(OC)c1C(=O)OCc1ccccc1 | 14 | 0.2 | 12 | 0.3 | 13 | 0 | 14 | 0.4 | 12 | 0.3 | 13 | 0.2 | 0.4 |  |
